Source: ChEMBL document CHEMBL5724801, “EUbOPEN Chemogenomics Library - Multiplex” (2024)
Where “and” joins values, the source holds several entries; their conditions need not be identical. Equal values may be shown once.

Tested on: U2OS
Test: Multiplex assay against U2OS
Assay type: toxicity, cell-based
Conditions: human
Procedure, shortened: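 Imaging took place on a CQ1 microscope at 37°C and 5% CO2 once compound had been added to live cells stained at seeding with Hoechst33342, BioTracker Green Microtubule Cytoskeleton Dye, MitoTracker Red and Annexin V Alexa Fluor 680. CellPathfinder machine-learning gating classed cells as Hoechst high-intensity objects or normal cells, classed normal cells as having healthy, pyknosed or fragmented nuclei, and classed pyknosed cells as mitotic or apoptotic. Tubulin, mitochondrial-mass and membrane-permeability phenotypes are per cents of the healthy-nucleus cells.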

[1] = 12 h, 1 µM, compound concentration 1 uM
[2] = 12 h, 10 µM, compound concentration 10 uM
[3] = 24 h, 1 µM, compound concentration 1 uM
[4] = 24 h, 10 µM, compound concentration 10 uM
[5] = 48 h, 1 µM, compound concentration 1 uM
[6] = 48 h, 10 µM, compound concentration 10 uM

Cc1cc(C)c(NC(=O)C2CC3CCC2C3)c(C)c1 (stereo unspecified)
Population Apoptotic (%) [1]: 35.29% | Population Fragmented Nuclei (%) [1]: 2.08% and 2.72% | Population Healthy Nuclei (%) [1]: 89.09% and 88.04% | Population Hoechst High Intensity Objects (%) [1]: 0% | Population Membrane Permeable-Phenotype (%) [1]: 1.75% and 1.23% | Population Mitochondria Different-Phenotype (%) [1]: 0.29% and 4.94% | Population Mitotic Cells (%) [1]: 64.71% | Population Normal (%) [1]: 100% | Population Pyknosed Nuclei (%) [1]: 8.83% and 9.24% | Population Tubulin-Different-Phenotype (%) [1]: 2.04% and 0% | Total Cell Count [1]: 385 and 184 | Population Apoptotic (%) [2]: 50% and 36% | Population Fragmented Nuclei (%) [2]: 2.53% and 4.4% | Population Healthy Nuclei (%) [2]: 88.71% and 79.87% | Population Hoechst High Intensity Objects (%) [2]: 0% | Population Membrane Permeable-Phenotype (%) [2]: 1.56% and 2.36% | Population Mitochondria Different-Phenotype (%) [2]: 0.26% and 8.66% | Population Mitotic Cells (%) [2]: 50% and 64% | Population Normal (%) [2]: 100% | Population Pyknosed Nuclei (%) [2]: 8.76% and 15.72% | Population Tubulin-Different-Phenotype (%) [2]: 0.52% and 1.57% | Total Cell Count [2]: 434 and 159 | Population Apoptotic (%) [3]: 42.86% and 36% | Population Fragmented Nuclei (%) [3]: 2.11% and 1.27% | Population Healthy Nuclei (%) [3]: 84.48% and 88.19% | Population Hoechst High Intensity Objects (%) [3]: 0.19% and 0% | Population Membrane Permeable-Phenotype (%) [3]: 1.36% and 1.91% | Population Mitochondria Different-Phenotype (%) [3]: 0.23% and 2.39% | Population Mitotic Cells (%) [3]: 57.14% and 64% | Population Normal (%) [3]: 99.81% and 100% | Population Pyknosed Nuclei (%) [3]: 13.41% and 10.55% | Population Tubulin-Different-Phenotype (%) [3]: 0.91% and 0% | Total Cell Count [3]: 523 and 237 | Population Apoptotic (%) [4]: 34.38% and 46.43% | Population Fragmented Nuclei (%) [4]: 2.9% and 2.49% | Population Healthy Nuclei (%) [4]: 86.2% and 83.58% | Population Hoechst High Intensity Objects (%) [4]: 0.17% and 0% | Population Membrane Permeable-Phenotype (%) [4]: 1.19% | Population Mitochondria Different-Phenotype (%) [4]: 0.4% and 3.57% | Population Mitotic Cells (%) [4]: 65.62% and 53.57% | Population Normal (%) [4]: 99.83% and 100% | Population Pyknosed Nuclei (%) [4]: 10.9% and 13.93% | Population Tubulin-Different-Phenotype (%) [4]: 0.79% and 2.38% | Total Cell Count [4]: 588 and 201 | Population Apoptotic (%) [5]: 45% and 48.57% | Population Fragmented Nuclei (%) [5]: 2.82% and 2% | Population Healthy Nuclei (%) [5]: 88.83% and 89.25% | Population Hoechst High Intensity Objects (%) [5]: 0% | Population Membrane Permeable-Phenotype (%) [5]: 2% and 1.96% | Population Mitochondria Different-Phenotype (%) [5]: 0.12% and 3.08% | Population Mitotic Cells (%) [5]: 55% and 51.43% | Population Normal (%) [5]: 100% | Population Pyknosed Nuclei (%) [5]: 8.35% and 8.75% | Population Tubulin-Different-Phenotype (%) [5]: 1.53% and 0.28% | Total Cell Count [5]: 958 and 400 | Population Apoptotic (%) [6]: 38.02% and 53.12% | Population Fragmented Nuclei (%) [6]: 3.32% and 3.75% | Population Healthy Nuclei (%) [6]: 86.1% and 87.03% | Population Hoechst High Intensity Objects (%) [6]: 0% | Population Membrane Permeable-Phenotype (%) [6]: 1.52% and 2.32% | Population Mitochondria Different-Phenotype (%) [6]: 0.1% and 3.97% | Population Mitotic Cells (%) [6]: 61.98% and 46.88% | Population Normal (%) [6]: 100% | Population Pyknosed Nuclei (%) [6]: 10.58% and 9.22% | Population Tubulin-Different-Phenotype (%) [6]: 1.22% and 1.99%

C=CC(=O)Nc1cc(Nc2nccc(-n3cc(CN(C)C)c(-c4ccccc4)n3)n2)c(OC)cc1N1CCOCC1 [LAZERTINIB]
Population Apoptotic (%) [1]: 37.5% and 46.67% | Population Fragmented Nuclei (%) [1]: 2.41% and 2.92% | Population Healthy Nuclei (%) [1]: 85.54% and 75.18% | Population Hoechst High Intensity Objects (%) [1]: 0% | Population Membrane Permeable-Phenotype (%) [1]: 40.14% and 54.37% | Population Mitotic Cells (%) [1]: 62.5% and 53.33% | Population Normal (%) [1]: 100% | Population Pyknosed Nuclei (%) [1]: 12.05% and 21.9% | Population Tubulin-Different-Phenotype (%) [1]: 55.63% and 64.08% | Total Cell Count [1]: 332 and 137 | Population Apoptotic (%) [2]: 49.07% and 38.89% | Population Fragmented Nuclei (%) [2]: 3.84% and 4.81% | Population Healthy Nuclei (%) [2]: 68.54% and 60.58% | Population Hoechst High Intensity Objects (%) [2]: 0% | Population Membrane Permeable-Phenotype (%) [2]: 48.88% and 50.79% | Population Mitotic Cells (%) [2]: 50.93% and 61.11% | Population Normal (%) [2]: 100% | Population Pyknosed Nuclei (%) [2]: 27.62% and 34.62% | Population Tubulin-Different-Phenotype (%) [2]: 97.39% and 85.71% | Population Apoptotic (%) [3]: 29.69% and 52.94% | Population Fragmented Nuclei (%) [3]: 2.35% and 3.45% | Population Healthy Nuclei (%) [3]: 80.94% and 73.1% | Population Hoechst High Intensity Objects (%) [3]: 0% | Population Membrane Permeable-Phenotype (%) [3]: 20% and 30.19% | Population Mitotic Cells (%) [3]: 70.31% and 47.06% | Population Normal (%) [3]: 100% | Population Pyknosed Nuclei (%) [3]: 16.71% and 23.45% | Population Tubulin-Different-Phenotype (%) [3]: 32.58% and 42.45% | Total Cell Count [3]: 383 and 145 | Population Apoptotic (%) [4]: 55.04% and 53.66% | Population Fragmented Nuclei (%) [4]: 3.46% and 5.83% | Population Healthy Nuclei (%) [4]: 64.69% and 54.37% | Population Hoechst High Intensity Objects (%) [4]: 0.25% and 0% | Population Membrane Permeable-Phenotype (%) [4]: 39.69% and 35.71% | Population Mitotic Cells (%) [4]: 44.96% and 46.34% | Population Normal (%) [4]: 99.75% and 100% | Population Pyknosed Nuclei (%) [4]: 31.85% and 39.81% | Population Tubulin-Different-Phenotype (%) [4]: 93.51% and 87.5% | Population Apoptotic (%) [5]: 61.96% and 68.33% | Population Fragmented Nuclei (%) [5]: 3% and 6.88% | Population Healthy Nuclei (%) [5]: 79.78% and 55.62% | Population Hoechst High Intensity Objects (%) [5]: 0% | Population Mitotic Cells (%) [5]: 38.04% and 31.67% | Population Normal (%) [5]: 100% | Population Pyknosed Nuclei (%) [5]: 17.23% and 37.5% | Population Tubulin-Different-Phenotype (%) [5]: 15.02% and 28.09% | Population Apoptotic (%) [6]: 64.5% and 69.23% | Population Fragmented Nuclei (%) [6]: 5.97% and 5.31% | Population Healthy Nuclei (%) [6]: 59.26% and 60.18% | Population Hoechst High Intensity Objects (%) [6]: 0% | Population Membrane Permeable-Phenotype (%) [6]: 31.6% and 30.88% | Population Mitotic Cells (%) [6]: 35.5% and 30.77% | Population Normal (%) [6]: 100% | Population Pyknosed Nuclei (%) [6]: 34.77% and 34.51% | Population Tubulin-Different-Phenotype (%) [6]: 77.43% and 79.41%

CN1CCN(c2nc3cc(C(F)(F)F)ccc3n3cccc23)CC1.O=C(O)/C=C\C(=O)O.O=C(O)/C=C\C(=O)O
Population Apoptotic (%) [1]: 77% and 100% | Population Fragmented Nuclei (%) [1]: 17% and 18% | Population Healthy Nuclei (%) [1]: 75% and 73% | Population Hoechst High Intensity Objects (%) [1]: 1% and 0% | Population Membrane Permeable-Phenotype (%) [1]: 4% and 8% | Population Mitochondria Different-Phenotype (%) [1]: 0% and 2% | Population Mitotic Cells (%) [1]: 22% and 0% | Population Normal (%) [1]: 98% and 99% | Population Pyknosed Nuclei (%) [1]: 6% and 8% | Population Tubulin-Different-Phenotype (%) [1]: 1% and 3% | Total Cell Count [1]: 266 and 111 | Population Apoptotic (%) [2]: 66% and 88% | Population Fragmented Nuclei (%) [2]: 31% and 25% | Population Healthy Nuclei (%) [2]: 53% and 68% | Population Hoechst High Intensity Objects (%) [2]: 1% and 2% | Population Membrane Permeable-Phenotype (%) [2]: 18% and 13% | Population Mitochondria Different-Phenotype (%) [2]: 45% and 41% | Population Mitotic Cells (%) [2]: 33% and 11% | Population Normal (%) [2]: 98% and 97% | Population Pyknosed Nuclei (%) [2]: 15% and 6% | Population Tubulin-Different-Phenotype (%) [2]: 19% and 21% | Total Cell Count [2]: 218 and 135 | Population Apoptotic (%) [3]: 85% and 92% | Population Fragmented Nuclei (%) [3]: 17% and 13% | Population Healthy Nuclei (%) [3]: 73% and 77% | Population Hoechst High Intensity Objects (%) [3]: 2% and 0% | Population Membrane Permeable-Phenotype (%) [3]: 5% and 8% | Population Mitochondria Different-Phenotype (%) [3]: 1% and 4% | Population Mitotic Cells (%) [3]: 14% and 7% | Population Normal (%) [3]: 97% and 99% | Population Pyknosed Nuclei (%) [3]: 9% | Population Tubulin-Different-Phenotype (%) [3]: 3% and 4% | Total Cell Count [3]: 300 and 136 | Population Apoptotic (%) [4]: 76% and 78% | Population Fragmented Nuclei (%) [4]: 31% and 19% | Population Healthy Nuclei (%) [4]: 57% and 71% | Population Hoechst High Intensity Objects (%) [4]: 3% | Population Membrane Permeable-Phenotype (%) [4]: 16% and 17% | Population Mitochondria Different-Phenotype (%) [4]: 41% and 36% | Population Mitotic Cells (%) [4]: 24% and 21% | Population Normal (%) [4]: 96% | Population Pyknosed Nuclei (%) [4]: 10% and 9% | Population Tubulin-Different-Phenotype (%) [4]: 14% and 16% | Total Cell Count [4]: 244 and 156 | Population Apoptotic (%) [5]: 87% and 85% | Population Fragmented Nuclei (%) [5]: 14% and 17% | Population Healthy Nuclei (%) [5]: 77% and 75% | Population Hoechst High Intensity Objects (%) [5]: 2% and 1% | Population Membrane Permeable-Phenotype (%) [5]: 4% and 6% | Population Mitochondria Different-Phenotype (%) [5]: 0% and 5% | Population Mitotic Cells (%) [5]: 12% and 14% | Population Normal (%) [5]: 97% and 98% | Population Pyknosed Nuclei (%) [5]: 7% | Population Tubulin-Different-Phenotype (%) [5]: 2% and 3% | Total Cell Count [5]: 447 and 187 | Population Apoptotic (%) [6]: 78% and 81% | Population Fragmented Nuclei (%) [6]: 31% and 21% | Population Healthy Nuclei (%) [6]: 52% and 67% | Population Hoechst High Intensity Objects (%) [6]: 4% and 3% | Population Membrane Permeable-Phenotype (%) [6]: 16% and 10% | Population Mitochondria Different-Phenotype (%) [6]: 17% and 16% | Population Mitotic Cells (%) [6]: 21% and 18% | Population Normal (%) [6]: 95% and 96% | Population Pyknosed Nuclei (%) [6]: 16% and 11% | Population Tubulin-Different-Phenotype (%) [6]: 12% and 9% | Total Cell Count [6]: 299 and 202
